Broadly, the pIC50 is the negative decadic logarithm of the IC50, by convention in mol/L.

Consider 15 compounds from ChEMBL document CHEMBL1154860, “Synthesis and investigation of inhibition effect of fluorinated sulfonamide derivatives on carbonic anhydrase” (Eur J Med Chem, 2010).

pIC50: −log10 of the molar value. Active and inactive are the calls of the source. No cut-off for these calls is given here.

Data set [1] in a line: Inhibition of bovine carbonic anhydrase assessed as conversion of 4-nitrophenyl acetate to 4-nitrophnolate after 5 mins. On the set-up: species or system Bos taurus. The gist of the method:
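Bovine CA at 2.9 × 10^-6 M (concentration set from A280) measured by initial rate of 4-nitrophenyl acetate hydrolysis, substrate in acetone/water over a range of concentrations. 4-Nitrophenolate formation followed at 348 nm, pH 8, with non-enzymatic hydrolysis subtracted. Inhibitors dissolved in distilled–deionized water. Triplicates at each substrate and inhibitor concentration; IC50 is the mean of 3 assays.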

For data set [2], the species on record is Bos taurus. In words: Inhibition of bovine carbonic anhydrase assessed as conversion of 4-nitrophenyl acetate to 4-nitrophnolate at 0.27 to 2.07 uM after 5 mins. In short, it runs like this:
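Native bovine CA, concentration set from A280 (2.9 × 10^-6 M). Initial rate of 4-nitrophenyl acetate hydrolysis followed at 348 nm at pH 8. Substrate was 1.04 × 10^-3 to 1.875 × 10^-4 M, prepared in acetone/water, and inhibitors were dissolved in water. Non-enzymatic hydrolysis was subtracted, each point was run in triplicate, and values are means of 3 assays.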

Data set [3] can be described thus: Cytotoxicity in sheep RBC assessed as hemolysis at 62.5 uM after 20 mins. Format: cell-based, Ovis aries. The conditions noted are these: erythrocyte. In short, it runs like this: (§1)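 Sheep erythrocytes were washed three times in PBS pH 7.4 just before the assay and used at a final 5% cell concentration in the same buffer. After incubation with compound, samples were centrifuged and supernatant absorbance was read at 405 nm. The 0% and 100% hemolysis references were erythrocyte stock in PBS and in distilled water, processed identically.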

The nature of data set [4]: Cytotoxicity in sheep RBC assessed as hemolysis at 1000 uM after 20 mins. It counts as cell-based, Ovis aries. The conditions noted are these: erythrocyte. In short, it runs like this:
as §1

Data set [5] concerns the target Carbonic anhydrase 2 (Homo sapiens, UniProt P00918). In words: Inhibition of human carbonic anhydrase 2 assessed as conversion of 4-nitrophenyl acetate to 4-nitrophnolate after 5 mins.
Data set [6] is described as follows: Cytotoxicity in sheep RBC assessed as hemolysis at 31.25 uM after 20 mins. Format: cell-based, Ovis aries. Conditions: erythrocyte. The gist of the method:
as §1

Data set [7] in a line: Cytotoxicity in sheep RBC assessed as hemolysis at 0.125 to 1000 uM after 20 mins. It counts as cell-based, Ovis aries. Conditions: erythrocyte. In short, it runs like this:
as §1

For the compound `NS(=O)(=O)C(F)(F)C(F)(F)C(F)(F)C(F)(F)S(N)(=O)=O`, the pIC50 in data set [1] was 5.76.

As for `NS(=O)(=O)C(F)(F)C(F)(F)C(F)(F)C(F)(F)F`, the negative-log IC50 (pIC50) in data set [1] was 5.83.

`CCCCCCCCS(N)(=O)=O`: the inhibition result in data set [2] is “inactive”.

Regarding `CCCCCCS(N)(=O)=O`, in data set [2], the inhibition entry was “inactive”.

Regarding `NS(=O)(=O)C(F)(F)C(F)(F)C(F)(F)C(F)(F)C(F)(F)C(F)(F)C(F)(F)C(F)(F)F`, the pIC50 in data set [1] was 5.80. Moreover, the Activity result in data set [3] was “Toxic”.

On to `NS(=O)(=O)CCC(F)(F)C(F)(F)C(F)(F)C(F)(F)C(F)(F)C(F)(F)F`, for which the pIC50 in data set [1] is 5.72.

`[NH-]S(=O)(=O)C(F)(F)C(F)(F)C(F)(F)C(F)(F)C(F)(F)C(F)(F)F.[Na+]` [SODIUM PERFLUOROHEXANESULFONAMIDE]: the Activity entry in data set [4] is on record as “Non-toxic”. The figures for the pIC50 in data set [5] and in data set [1] were 6.91 and 5.86, respectively.

Turning to `CC(=O)Nc1nnc(S(N)(=O)=O)s1` [ACETAZOLAMIDE], the pIC50 in data set [1] was 5.87.

Regarding `NS(=O)(=O)C(F)(F)F` [TRIFLUOROMETHANESULFONAMIDE], the negative-log IC50 (pIC50) in data set [1] is 5.83.

For the compound `NS(=O)(=O)CCC(F)(F)C(F)(F)C(F)(F)C(F)(F)C(F)(F)C(F)(F)C(F)(F)C(F)(F)F`, the pIC50 in data set [1] is 5.78.

On to `NS(=O)(=O)CCC(F)(F)C(F)(F)C(F)(F)C(F)(F)F`, for which the pIC50 in data set [1] was 5.68.

As to `NS(=O)(=O)C(F)(F)C(F)(F)C(F)(F)C(F)(F)F` [SODIUM PERFLUOROBUTANESULFONAMIDE], in data set [1], the pIC50 is 5.78.

On to `NS(=O)(=O)C(F)(F)C(F)(F)C(F)(F)C(F)(F)C(F)(F)C(F)(F)C(F)(F)F`, for which, in data set [1], the pIC50 was 5.76.

As to `[NH-]S(=O)(=O)C(F)(F)C(F)(F)C(F)(F)C(F)(F)C(F)(F)C(F)(F)C(F)(F)C(F)(F)F.[Na+]` [SODIUM PERFLUOROOCTANESULFONAMIDE], in data set [6], the Activity entry is reported as “Toxic”. Also, the pIC50 in data set [1] is 5.75.

As for `NS(=O)(=O)C(F)(F)C(F)(F)C(F)(F)C(F)(F)C(F)(F)C(F)(F)F`, the Activity entry in data set [4] and in data set [7] was “Non-toxic” in each case. In addition, the pIC50 in data set [1] is 5.83.
